As usually defined, the IC50 is the midpoint of a concentration-inhibition curve. Lower therefore signals higher potency.

The target in test [1] is Fibroblast growth factor receptor (Homo sapiens, UniProt P22607+P11362+P22455+P21802). As to the kind of experiment: Inhibitory concentration of compound against human fibroblast growth factor receptor. Type of test: protein assay.
Test [2] addresses Proto-oncogene tyrosine-protein kinase Src (Gallus gallus, UniProt P00523). Put plainly: Inhibition of chicken c-Src tyrosine kinase. In a few lines:
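Recombinant avian c-Src expressed in baculovirus-infected insect cells, immunopurified on polystyrene beads carrying a covalently linked Src-specific monoclonal antibody. The enzyme-bead suspension was assayed in vitro with 40 µM ATP, measuring 32P-phosphate transfer into a trichloroacetic acid-precipitable random glutamate/tyrosine (4:1) copolymer. The IC50 was in µM.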

Test [3] concerns the target Platelet-derived growth factor receptor (Mus musculus, UniProt P05622+P26618). As to the kind of experiment: Inhibitory concentration of compound against mouse Platelet-derived growth factor receptor.
In test [4] the target is Epidermal growth factor receptor (Homo sapiens, UniProt P00533). Put plainly: Inhibition of human epidermal growth factor receptor.
Epidermal growth factor receptor, sequence (P00533 whole entry): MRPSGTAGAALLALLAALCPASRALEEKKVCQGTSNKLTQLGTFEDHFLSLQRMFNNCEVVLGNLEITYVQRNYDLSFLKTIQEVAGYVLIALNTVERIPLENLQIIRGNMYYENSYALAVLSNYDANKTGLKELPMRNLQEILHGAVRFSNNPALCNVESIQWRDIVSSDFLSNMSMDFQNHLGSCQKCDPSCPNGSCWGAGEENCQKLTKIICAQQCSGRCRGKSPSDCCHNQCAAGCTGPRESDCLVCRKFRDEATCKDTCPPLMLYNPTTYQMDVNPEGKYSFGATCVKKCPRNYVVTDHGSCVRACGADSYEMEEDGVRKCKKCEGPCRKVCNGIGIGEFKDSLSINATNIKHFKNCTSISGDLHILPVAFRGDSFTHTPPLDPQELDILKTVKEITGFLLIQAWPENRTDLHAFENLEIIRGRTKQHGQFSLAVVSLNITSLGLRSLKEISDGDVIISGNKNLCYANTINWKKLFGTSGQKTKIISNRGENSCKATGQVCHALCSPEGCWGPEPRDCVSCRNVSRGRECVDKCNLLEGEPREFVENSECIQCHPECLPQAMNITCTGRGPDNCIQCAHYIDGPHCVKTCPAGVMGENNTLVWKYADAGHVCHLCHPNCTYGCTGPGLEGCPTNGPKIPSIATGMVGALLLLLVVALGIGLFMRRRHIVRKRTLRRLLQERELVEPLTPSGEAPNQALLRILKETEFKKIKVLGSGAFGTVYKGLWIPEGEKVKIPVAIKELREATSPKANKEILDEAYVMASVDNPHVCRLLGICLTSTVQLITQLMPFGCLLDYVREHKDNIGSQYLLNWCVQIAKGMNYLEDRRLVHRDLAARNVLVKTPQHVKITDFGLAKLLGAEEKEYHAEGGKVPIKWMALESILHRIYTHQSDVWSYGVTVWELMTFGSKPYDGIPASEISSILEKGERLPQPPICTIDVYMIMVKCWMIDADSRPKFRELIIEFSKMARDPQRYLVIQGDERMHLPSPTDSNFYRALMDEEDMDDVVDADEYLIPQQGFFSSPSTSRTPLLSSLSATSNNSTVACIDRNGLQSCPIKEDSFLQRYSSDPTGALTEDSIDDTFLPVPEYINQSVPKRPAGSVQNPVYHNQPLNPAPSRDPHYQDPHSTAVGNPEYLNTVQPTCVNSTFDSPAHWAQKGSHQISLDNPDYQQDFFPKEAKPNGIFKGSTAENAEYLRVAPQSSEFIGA

On to `Cn1c(=O)c(-c2c(Cl)cccc2Cl)cc2cncnc21`, for which the IC50 in test [1] was above 50000 nM; in test [2], above 10000 nM; in test [3], above 50000 nM; in test [4], above 50000 nM.

Consider `CCOc1cc(OCC)cc(-c2cc3cnc(N)nc3nc2NC(=O)NC(C)(C)C)c1`, for which the IC50 in test [1] was 1650 nM; in test [2], above 50000 nM; in test [3], above 50000 nM.

With `CC(C)(C)NC(=O)Nc1nc2nc(N)ncc2cc1-c1cc(C(F)(F)F)cc(C(F)(F)F)c1`, the IC50 in test [1], in test [2] and in test [3] was above 50000 nM in each case.

Take `COc1cc(OC)cc(-c2cc3cnc(N)nc3n(C)c2=O)c1`: the IC50 in test [1] is 126 nM; in test [2] it was above 50000 nM; in test [3], 43100 nM.

In the case of `CN1CCN(CCCNc2ncc3cc(-c4c(Cl)cccc4Cl)c(=O)n(C)c3n2)CC1`, the half-maximal inhibitory concentration (IC50) in test [1] worked out at 348 nM; in test [2] it was 237 nM; in test [3] it was 2700 nM.

Regarding `CN1CCN(c2ccc(Nc3ncc4cc(-c5c(Cl)cccc5Cl)c(=O)n(C)c4n3)cc2)CC1`, the values for the IC50 in test [1] and in test [3] were 51 nM and 115 nM, respectively.

For the compound `Cc1ncc2cc(-c3c(Cl)cccc3Cl)c(=O)n(C)c2n1`, the IC50 in test [1], in test [2], in test [3] and in test [4] was above 50000 nM in each case.

`CCN(CC)CCOc1cccc(Nc2ncc3cc(-c4c(Cl)cccc4Cl)c(=O)n(C)c3n2)c1` yielded an IC50 in test [2] of 9 nM.

As for `Cn1c(=O)c(-c2c(Cl)cccc2Cl)cc2cnc(Nc3ccc(CC(=O)O)cc3)nc21`, the concentration for half-maximal inhibition (IC50) in test [1] is 61 nM; in test [2], 10 nM; in test [3] it was 70 nM.

Regarding `CN1CCN(CCCNc2ncc3cc(-c4c(Cl)cccc4Cl)c(NC(=O)NCc4ccccc4)nc3n2)CC1`, the values for the IC50 in test [2] and in test [4] were 30 nM and 980 nM, respectively.

`CN(C)c1cc(-c2cc3cnc(N)nc3nc2NC(=O)NC(C)(C)C)cc(N(C)C)c1`: the half-inhibitory concentration (IC50) was above 16000 nM in test [1], above 50000 nM in test [2] and above 50000 nM in test [3].

For `CN(C)c1ncc2cc(-c3c(Cl)cccc3Cl)c(=O)n(C)c2n1`, the IC50 in test [1], in test [2], in test [3] and in test [4] was above 50000 nM throughout.

In test [4], `CN1CCN(CCCNc2ncc3cc(-c4c(Cl)cccc4Cl)c(NC(=O)NC4CCCCC4)nc3n2)CC1` returned an IC50 of 880 nM.

In the case of `COc1cc(OC)cc(-c2cc3cnc(N)nc3nc2NC(=O)NC(C)(C)C)c1`, the concentration for half-maximal inhibition (IC50) in test [2] was above 50000 nM.

As to `COc1ccc(NC(=O)Nc2nc3nc(NCCCN4CCN(C)CC4)ncc3cc2-c2c(Cl)cccc2Cl)cc1`, the IC50 stood at 28 nM in test [2] and 720 nM in test [4].
